Assays:
Type in all cases: functional
OVCAR-5 = assay: Cytotoxicity against human OVCAR5 cells assessed as cell growth at 10^-5 M after 48 hrs by SRB assay; conditions: OVCAR-5, 48 h, read-out: Activity
How it was run: (§1)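 NCI 60-panel single-dose primary screen at 10^-5 M. Cells are grown in RPMI 1640 with 5% FBS and 2 mM L-glutamine and preincubated 24 h at 37 °C. Drug exposure is 48 h. Cells are TCA-fixed, stained with SRB and absorbance is read at 515 nm. Results are reported as percent growth of treated cells versus untreated controls, corrected using time-zero plates.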

HCT-116 = assay: Cytotoxicity against human HCT116 cells assessed as cell growth at 10^-5 M after 48 hrs by SRB assay; conditions: HCT-116, 48 h, read-out: Activity
How it was run: (§2)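 NCI 60 single-dose screen at 10^-5 M. Cells in RPMI 1640 with 5% FBS and 2 mM L-glutamine, preincubated 24 h at 37 °C/5% CO2. Drug from DMSO stock, then 48 h exposure. TCA fixation, SRB staining, absorbance at 515 nm. Result given as percent growth of treated cells relative to untreated control.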

M14 = assay: Cytotoxicity against human M14 cells assessed as cell growth at 10^-5 M after 48 hrs by SRB assay; conditions: M14, 48 h, read-out: Activity; how it was run: as §2
IGROV-1 = assay: Cytotoxicity against human IGROV1 cells assessed as cell growth at 10^-5 M after 48 hrs by SRB assay; conditions: IGROV-1, 48 h, read-out: Activity; how it was run: as §2
MCF7 = assay: Cytotoxicity against human MCF7 cells assessed as cell growth at 10^-5 M after 48 hrs by SRB assay; conditions: MCF7, 48 h, read-out: Activity; how it was run: as §2
RPMI-8226 = assay: Cytotoxicity against human RPMI8226 cells assessed as cell growth at 10^-5 M after 48 hrs by SRB assay; conditions: RPMI-8226, 48 h, read-out: Activity; how it was run: as §1
TK-10 = assay: Cytotoxicity against human TK10 cells assessed as cell growth at 10^-5 M after 48 hrs by SRB assay; conditions: TK-10, 48 h, read-out: Activity
How it was run: (§3)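 NCI primary single-dose screen at 10^-5 M. Cells grown in RPMI 1640 with 5% FBS and 2 mM L-glutamine, given 24 h before drug addition, then 48 h exposure at 37 °C, 5% CO2. Cells TCA-fixed, stained with SRB, read at 515 nm. Reported as percent growth of treated cells relative to untreated controls.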

MDA-MB-435 = assay: Cytotoxicity against human MDA-MB-435 cells assessed as cell growth at 10^-5 M after 48 hrs by SRB assay; conditions: MDA-MB-435, 48 h, read-out: Activity; how it was run: as §2
OVCAR-8 = assay: Cytotoxicity against human OVCAR8 cells assessed as cell growth at 10^-5 M after 48 hrs by SRB assay; conditions: OVCAR-8, 48 h, read-out: Activity; how it was run: as §1
NCI-H322M = assay: Cytotoxicity against human NCI-H322M cells assessed as cell growth at 10^-5 M after 48 hrs by SRB assay; conditions: read-out: Activity; how it was run: as §1
NCI-H226 = assay: Cytotoxicity against human NCI-H226 cells assessed as cell growth at 10^-5 M after 48 hrs by SRB assay; conditions: NCI-H226, 48 h, read-out: Activity; how it was run: as §1
UACC-62 = assay: Cytotoxicity against human UACC62 cells assessed as cell growth at 10^-5 M after 48 hrs by SRB assay; conditions: UACC-62, 48 h, read-out: Activity; how it was run: as §3
A549 = assay: Cytotoxicity against human A549 cells assessed as cell growth at 10^-5 M after 48 hrs by SRB assay; conditions: A549, 48 h, read-out: Activity; how it was run: as §2
DU-145 = assay: Cytotoxicity against human DU145 cells assessed as cell growth at 10^-5 M after 48 hrs by SRB assay; conditions: DU-145, 48 h, read-out: Activity; how it was run: as §2
SF-295 = assay: Cytotoxicity against human SF295 cells assessed as cell growth at 10^-5 M after 48 hrs by SRB assay; conditions: SF-295, 48 h, read-out: Activity; how it was run: as §1
SK-MEL-28 = assay: Cytotoxicity against human SK-MEL-28 cells assessed as cell growth at 10^-5 M after 48 hrs by SRB assay; conditions: SK-MEL-28, 48 h, read-out: Activity; how it was run: as §1
HOP-92 = assay: Cytotoxicity against human HOP92 cells assessed as cell growth at 10^-5 M after 48 hrs by SRB assay; conditions: HOP-92, 48 h, read-out: Activity; how it was run: as §2
PC-3 = assay: Cytotoxicity against human PC3 cells assessed as cell growth at 10^-5 M after 48 hrs by SRB assay; conditions: PC-3, 48 h, read-out: Activity; how it was run: as §1
NCI-H23 = assay: Cytotoxicity against human NCI-H23 cells assessed as cell growth at 10^-5 M after 48 hrs by SRB assay; conditions: NCI-H23, 48 h, read-out: Activity; how it was run: as §1
UACC-257 = assay: Cytotoxicity against human UACC257 cells assessed as cell growth at 10^-5 M after 48 hrs by SRB assay; conditions: UACC-257, 48 h, read-out: Activity; how it was run: as §3
Hs-578T = assay: Cytotoxicity against human Hs578T cells assessed as cell growth at 10^-5 M after 48 hrs by SRB assay; conditions: read-out: Activity; how it was run: as §2
SK-MEL-5 = assay: Cytotoxicity against human SK-MEL-5 cells assessed as cell growth at 10^-5 M after 48 hrs by SRB assay; conditions: SK-MEL-5, 48 h, read-out: Activity; how it was run: as §1
HCC 2998 = assay: Cytotoxicity against human HCC2998 cells assessed as cell growth at 10^-5 M after 48 hrs by SRB assay; conditions: HCC 2998, 48 h, read-out: Activity; how it was run: as §2
NCI-H522 = assay: Cytotoxicity against human NCI-H522 cells assessed as cell growth at 10^-5 M after 48 hrs by SRB assay; conditions: NCI-H522, 48 h, read-out: Activity; how it was run: as §1
BT-549 = assay: Cytotoxicity against human BT549 cells assessed as cell growth at 10^-5 M after 48 hrs by SRB assay; conditions: BT-549, 48 h, read-out: Activity; how it was run: as §2
U-251 = assay: Cytotoxicity against human U251 cells assessed as cell growth at 10^-5 M after 48 hrs by SRB assay; conditions: U-251, 48 h, read-out: Activity; how it was run: as §3
RXF 393 = assay: Cytotoxicity against human RXF393 cells assessed as cell growth at 10^-5 M after 48 hrs by SRB assay; conditions: RXF 393, 48 h, read-out: Activity; how it was run: as §1
SNB-19 = assay: Cytotoxicity against human SNB19 cells assessed as cell growth at 10^-5 M after 48 hrs by SRB assay; conditions: SNB-19, 48 h, read-out: Activity; how it was run: as §1
SK-MEL-2 = assay: Cytotoxicity against human SK-MEL-2 cells assessed as cell growth at 10^-5 M after 48 hrs by SRB assay; conditions: SK-MEL-2, 48 h, read-out: Activity; how it was run: as §1

SMILES | growth at 10 µM (OVCAR-5) | growth at 10 µM (HCT-116) | growth at 10 µM (M14) | growth at 10 µM (IGROV-1) | growth at 10 µM (MCF7) | growth at 10 µM (RPMI-8226) | growth at 10 µM (TK-10) | growth at 10 µM (MDA-MB-435) | growth at 10 µM (OVCAR-8) | growth at 10 µM (NCI-H322M) | growth at 10 µM (NCI-H226) | growth at 10 µM (UACC-62) | growth at 10 µM (A549) | growth at 10 µM (DU-145) | growth at 10 µM (SF-295) | growth at 10 µM (SK-MEL-28) | growth at 10 µM (PC-3) | growth at 10 µM (NCI-H23) | growth at 10 µM (UACC-257) | growth at 10 µM (Hs-578T) | also measured
CCOC(=O)/C(C#N)=C\Nc1ccc2ncnc(Nc3ccccc3Cl)c2c1 | 90.1% | 113% | 119% | 79.7% | 110% | 84.3% | 53% | 100% | 105% | 47% | 116% | 107% | 82.4% | 62.1% | 102% | 119% | 98.8% | 103% | 120% | 91% | growth at 10 µM (HOP-92): 70.4%; growth at 10 µM (SK-MEL-5): 88.3%; growth at 10 µM (HCC 2998): 117%; growth at 10 µM (NCI-H522): 107%; growth at 10 µM (BT-549): 112%; growth at 10 µM (U-251): 96.3%; growth at 10 µM (RXF 393): 91.7%; growth at 10 µM (SNB-19): 94.5%; growth at 10 µM (SK-MEL-2): 106%
CCOC(=O)/C(C#N)=C\Nc1ccc2ncnc(Nc3ccc(Cl)cc3)c2c1 | 92.8% | 84.5% | 106% | 52.4% | 111% | 62.9% | 51.3% | 70.5% | 83.3% | 22.6% | 99.3% | 103% | 66.1% | 49.2% | 74.3% | 105% | 60.6% | 92.5% | 108% | 89.3% | growth at 10 µM (SK-MEL-5): 72%; growth at 10 µM (HCC 2998): 101%; growth at 10 µM (NCI-H522): 79.8%; growth at 10 µM (BT-549): 76.1%; growth at 10 µM (U-251): 84.7%; growth at 10 µM (RXF 393): 83.2%; growth at 10 µM (SNB-19): 88%; growth at 10 µM (SK-MEL-2): 105%
C#Cc1cccc(Nc2ncnc3ccc(N/C=C(\C#N)C(=O)OCC)cc23)c1 | 89.5% | 103% | 114% | 77.4% | 96.8% | 101% | 65.5% | 92% | 94.8% | 52.3% | 89.8% | 104% | 85.1% | 69.9% | 95.6% | 103% | 91.4% | 98.2% | 99.8% | 103% | growth at 10 µM (HOP-92): 90.3%; growth at 10 µM (SK-MEL-5): 89.4%; growth at 10 µM (HCC 2998): 102%; growth at 10 µM (NCI-H522): 86.3%; growth at 10 µM (BT-549): 99.6%; growth at 10 µM (U-251): 85.4%; growth at 10 µM (RXF 393): 92.9%; growth at 10 µM (SNB-19): 85.1%; growth at 10 µM (SK-MEL-2): 123%
NC(=O)Nc1ccc2ncnc(Nc3ccc(Cl)cc3)c2c1 | 83.6% | 96.4% | 107% | 61% | 86.5% | 101% | 26.5% | 97.8% | 89.5% | 18% | 99.8% | 87.9% | 72.5% | 52% | 90.7% | 106% | 79% | 100% | 100% | 87.8% | growth at 10 µM (HOP-92): 74.2%; growth at 10 µM (SK-MEL-5): 89.2%; growth at 10 µM (HCC 2998): 97.9%; growth at 10 µM (NCI-H522): 66.2%; growth at 10 µM (BT-549): 92.4%; growth at 10 µM (U-251): 95.7%; growth at 10 µM (RXF 393): 93.7%; growth at 10 µM (SNB-19): 78.6%; growth at 10 µM (SK-MEL-2): 127%
CCOC(=O)/C(C#N)=C\Nc1ccc2ncnc(Nc3ccc(Cl)cc3Cl)c2c1 | 82.2% | 92.9% | 106% | 55% | 87.6% | 79.5% | 44.2% | 75.7% | 87% | 75.7% | 99.8% | 90% | 72.1% | 55.9% | 82.2% | 109% | 59.3% | 99.5% | 97.2% | 75.5% | growth at 10 µM (HOP-92): 56.5%; growth at 10 µM (SK-MEL-5): 78.3%; growth at 10 µM (HCC 2998): 119%; growth at 10 µM (NCI-H522): 95.8%; growth at 10 µM (BT-549): 89.6%; growth at 10 µM (U-251): 81.3%; growth at 10 µM (RXF 393): 77%; growth at 10 µM (SNB-19): 86.4%; growth at 10 µM (SK-MEL-2): 110%
NC(=O)Nc1ccc2ncnc(Nc3cccc(O)c3)c2c1 | 98.1% | 109% | 102% | 107% | 97.3% | 112% | 103% | 101% | 98.9% | 83.5% | 102% | 105% | 93.5% | 90.4% | 98.1% | 114% | 102% | 100% | 99.8% | 105% | growth at 10 µM (HOP-92): 78%; growth at 10 µM (SK-MEL-5): 101%; growth at 10 µM (HCC 2998): 102%; growth at 10 µM (NCI-H522): 102%; growth at 10 µM (BT-549): 108%; growth at 10 µM (U-251): 87.8%; growth at 10 µM (RXF 393): 111%; growth at 10 µM (SNB-19): 93.1%
